A short description of data set [1]: Half life period in the absence of CPG2 (carboxypeptidase) enzyme. It is filed as ADME. An outline of the steps: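 Prodrug at 100 μM in phosphate-buffered saline (pH 7.4), 37 °C, without enzyme; samples injected at timed intervals on reverse-phase HPLC, isocratic methanol/water/10 mM NaH2PO4 (pH 5.0), detection at 500 nm. Chemical half-life from slope of semilog plot.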

The test system of a further data set is CPG2 (carboxypeptidase). Description: Half life period in the presence of CPG2 (carboxypeptidase) enzyme. It is filed as ADME. An outline of the steps:
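Prodrug at 100 μM in phosphate-buffered saline (pH 7.4), 37 °C, with 50 mU CPG2; timed samples analysed by reverse-phase HPLC, absorbance 500 nm. Plots linear on linear axes, so apparent half-life taken as time for concentration to fall to half its starting value.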

The test system of data set [2] is MDA-MB-361. Nature of the data set: The compound was tested for intracellular cytotoxicity against MDA MB 361(mammary carcinoma cell line) expressing LacZ (beta-galactosidase). It is filed as functional, cell-based. As to conditions: Homo sapiens. Put shortly: (§1)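 MDA MB 361 breast carcinoma cells stably expressing surface-tethered CPG2 (stCPG2(Q)3), intracellular CPG2 (CPG2*) or control beta-galactosidase (LacZ). Compounds dissolved in DMSO at 10 mM (stock) just before treatment. After exposure, cells harvested and reseeded in quadruplicate at ~2 × 10^3 cells/well. Cells fixed and stained with sulforhodamine-B once control plates reached confluence, absorbance read at 590 nm. Growth expressed as % of control, IC50 interpolated.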

Data set [3] has as its system MDA-MB-361. Description: The compound was tested for intracellular cytotoxicity against MDA MB 361(mammary carcinoma cell line) in the presence of CPG2 prodrug. It is filed as functional, cell-based. As to conditions: Homo sapiens. An outline of the steps:
(§2)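 Cytotoxicity differential: ratio of a prodrug's IC50 in MDA MB 361 cells expressing stCPG2(Q)3 or CPG2* to its IC50 in LacZ control cells. IC50 values come from a sulforhodamine-B growth assay (cells reseeded in quadruplicate after treatment, stained at control confluence, A590, % control growth, interpolation). Prodrug:drug ratio taken in LacZ cells.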

Data set [4] in a line: Ratio of the intracellular cytotoxicities against MDA MB 361(mammary carcinoma cell line) expressing LacZ (beta-galactosidase). between prodrug and drug. Format: functional. An outline of the steps:
(§3)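 MDA MB 361 cells stably expressing surface-tethered CPG2 (stCPG2(Q)3) or β-galactosidase control (LacZ) treated with compound (10 mM DMSO stock made fresh), then reseeded in quadruplicate at ~2 × 10^3 cells/well; fixed and sulforhodamine-B stained when controls confluent, A590. IC50 interpolated from % control growth; ratio = LacZ vs stCPG2(Q)3 IC50 or prodrug vs drug IC50 in LacZ cells.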

The subject of data set [5] is MDA-MB-361. Nature of the data set: The compound was tested for extracellular cytotoxicity against MDA MB 361(mammary carcinoma cell line) in the presence of stCPG2 prodrug. Format: functional, cell-based. The note with it: Homo sapiens. An outline of the steps:
as §2

The nature of data set [6]: Ratio of the extracellular cytotoxicities against MDA MB 361(mammary carcinoma cell line) expressing LacZ and carboxypeptidase stCPG2 of the prodrug. It is filed as functional. An outline of the steps: as §3
In data set [7] the test system is MDA-MB-361. Description: The compound was tested for extracellular cytotoxicity against MDA MB 361(mammary carcinoma cell line) expressing carboxypeptidase stCPG2. As to conditions: Homo sapiens. Format: functional, cell-based. An outline of the steps:
as §1

In data set [8] the test system is MDA-MB-361. Description: The compound was tested for intracellular cytotoxicity against MDA MB 361(mammary carcinoma cell line) expressing carboxypeptidase G2(CPG2). It is filed as functional, cell-based. The note with it: Homo sapiens. An outline of the steps:
as §1

Data on 6 compounds can be found in ChEMBL document CHEMBL1132269, “Self-immolative anthracycline prodrugs for suicide gene therapy” (J Med Chem, 1999).

Values joined by “and” are separate entries in the source; they are usually repeats but may differ in a detail not shown here. Equal values may be shown once.

The half-life is the time needed for the level to fall by half in the phase considered. What is called IC50 is the concentration at which inhibition is half-maximal. Turning to `COc1cccc2c1C(=O)c1c(O)c3c(c(O)c1C2=O)C[C@@](O)(C(C)=O)C[C@@H]3OC1CC(NC(=O)OCc2ccc(NC(=O)NC(CCC(=O)O)C(=O)O)cc2)C(O)C(C)O1` (stereo partly drawn), the values for the half-life (in [1]; in the data set on CPG2 (carboxypeptidase)) were 19.8 h and 0.645 h, respectively. The IC50 in the data set on MDA-MB-361 [2] worked out at 112 nM; in the data set with MDA-MB-361 [3], 123 nM; in the data set with MDA-MB-361 [5], 29 nM. For the same compound, in data set [4], the Ratio was determined as 6.6.
`COc1cccc2c1C(=O)c1c(O)c3c(c(O)c1C2=O)C[C@@](O)(C(=O)CO)C[C@@H]3OC1CC(NC(=O)OCc2ccc(NC(=O)NC(CCC(=O)O)C(=O)O)cc2)C(O)C(C)O1` (stereo partly drawn): the half-life in data set [1] was 15.8 h; with CPG2 (carboxypeptidase) it was 0.7 h. Further, the IC50 in the data set with MDA-MB-361 [2] was determined as 256 nM; in the data set with MDA-MB-361 [3], 47 nM; in the data set with MDA-MB-361 [5], 24 nM. For the same compound, the Ratio in [4] was 21.3; in data set [6], 5.4 and 10.7.
Regarding `COc1cccc2c1C(=O)c1c(O)c3c(c(O)c1C2=O)C[C@@](O)(C(=O)CO)C[C@@H]3OC1CC(NC(=O)OCc2ccc(OC(=O)NC(CCC(=O)O)C(=O)O)cc2)C(O)C(C)O1` (stereo partly drawn), the values for the half-life (in data set [1]; in the data set on CPG2 (carboxypeptidase)) were 28.4 h and 4.46 h, respectively. Moreover, the IC50 with MDA-MB-361 [2] was 279 nM; in the data set on MDA-MB-361 [3], 204 nM; with MDA-MB-361 [5], 92 nM. Further, the Ratio is 23.3 in [4]; 1.4 and 3 in data set [6].
For the compound `COc1cccc2c1C(=O)c1c(O)c3c(c(O)c1C2=O)C[C@@](O)(C(C)=O)C[C@@H]3OC1CC(NC(=O)OCc2ccc(OC(=O)NC(CCC(=O)O)C(=O)O)cc2)C(O)C(C)O1` (stereo partly drawn), the half-life in data set [1] amounted to 24.7 h; in the data set on CPG2 (carboxypeptidase), 2.21 h. The IC50 was 115 nM with MDA-MB-361 [2], 405 nM in the data set with MDA-MB-361 [3] and 177 nM in the data set with MDA-MB-361 [5]. In addition, the Ratio is 6.8 in [4]; 0.3 and 0.7 in [6].
Turning to `COc1cccc2c1C(=O)c1c(O)c3c(c(O)c1C2=O)C[C@@](O)(C(C)=O)C[C@@H]3O[C@H]1C[C@H](N)[C@H](O)[C@H](C)O1` [DAUNORUBICIN], the IC50 in the data set with MDA-MB-361 [2] was determined as 17 nM; in the data set on MDA-MB-361 [3], 36 nM; in the data set on MDA-MB-361 [5], 21 nM.
For `COc1cccc2c1C(=O)c1c(O)c3c(c(O)c1C2=O)C[C@@](O)(C(=O)CO)C[C@@H]3O[C@H]1C[C@H](N)[C@H](O)[C@H](C)O1` [DOXORUBICIN], the IC50 in the data set on MDA-MB-361 [7] stood at 18 nM; in the data set with MDA-MB-361 [2], 12 nM; in the data set with MDA-MB-361 [8], 33 nM.
